Measured values as given in ChEMBL document CHEMBL1208681, “Synthesis and antitumor activities of novel 1,4-disubstituted phthalazine derivatives” (Eur J Med Chem, 2010).

What was measured:
MDA-MB-231 [1] = test: Ratio of IC50 for compound to IC50 for PTK-787 for human MDA-MB-231 cells; format: functional
HT-29 [2] = test: Cytotoxicity against human HT-29 cells after 72 hrs by MTT assay; format: functional, cell-based
Summary of the method: (§1)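 Cells grown in MEM with 10% FBS. About 4 × 10^3 cells per well were seeded and held 24 h at 37 °C in 5% CO2. Compounds were added at the indicated final concentrations for 72 h. MTT was added to 5 µg/mL final for 4 h at 37 °C. Formazan was dissolved in DMSO and read at 492 nm against 630 nm reference. Each line was tested twice; IC50 is the mean of two determinations.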

A549 [3] = test: Ratio of IC50 for compound to IC50 for PTK-787 for human A549 cells; format: functional
MDA-MB-231 [4] = test: Cytotoxicity against human MDA-MB-231 cells after 72 hrs by MTT assay; format: functional, cell-based; conditions: MDA-MB-231, 72 h; summary of the method: as §1
HT-29 [5] = test: Ratio of IC50 for compound to IC50 for PTK-787 for human HT-29 cells; format: functional
A549 [6] = test: Cytotoxicity against human A549 cells after 72 hrs by MTT assay; format: functional, cell-based; summary of the method: as §1
[7] = Homo sapiens, HT-29, 72 h, read-out: IC50
[8] = Homo sapiens, A549, 72 h, read-out: IC50

Row | SMILES | Ratio IC50 (MDA-MB-231 [1]) | IC50 (HT-29 [2]; [7]) [µM] | Ratio IC50 (A549 [3]) | IC50 (MDA-MB-231 [4]) [µM] | Ratio IC50 (HT-29 [5]) | IC50 (A549 [6]; [8]) [µM] | IC50 (A549 [6]; a549) | IC50 (HT-29 [2]; ht-29)
1 | O=C(CN1CCN(c2nnc(Cc3ccncc3)c3ccccc23)CC1)Nc1ccc(F)c(F)c1 | 69000 | 2.32 | 5.6 | 0.00084 | 10.8 | 3.79 | – | –
2 | O=C(CN1CCN(c2nnc(Cc3ccncc3)c3ccccc23)CC1)Nc1ccc(F)c(Cl)c1 | – | 0.88 | – | 0.004 | – | 12.3 | – | –
3 | O=C(CN1CCN(c2nnc(Cc3ccncc3)c3ccccc23)CC1)Nc1ccc(F)c(C(F)(F)F)c1 | – | 1.11 | – | 0.0019 | – | 16 | – | –
4 | Cc1ccc(F)cc1NC(=O)CN1CCN(c2nnc(Cc3ccncc3)c3ccccc23)CC1 | – | 0.47 | – | 0.0064 | – | 38.9 | – | –
5 | O=C(CN1CCN(c2nnc(Cc3ccncc3)c3ccccc23)CC1)Nc1cc(C(F)(F)F)ccc1Cl | – | 4.81 | – | 0.0037 | – | 1.85 | – | –
6 | Cc1cccc(Cl)c1NC(=O)CN1CCN(c2nnc(Cc3ccncc3)c3ccccc23)CC1 | – | 22.6 | – | 2.67 | – | 7.19 | – | –
7 | O=C(CN1CCN(c2nnc(Cc3ccncc3)c3ccccc23)CC1)Nc1c(F)cccc1F | – | 28.7 | – | 1.9 | – | 54.4 | – | –
8 | Cc1ccc(NC(=O)CN2CCN(c3nnc(Cc4ccncc4)c4ccccc34)CC2)c(C)c1 | – | 1.93 | – | 0.24 | – | 45 | – | –
9 | COc1ccc(NC(=O)CN2CCN(c3nnc(Cc4ccncc4)c4ccccc34)CC2)cc1OC | – | 40.1 | – | 0.1 | – | 26.5 | – | –
10 | O=C(CN1CCN(c2nnc(Cc3ccncc3)c3ccccc23)CC1)Nc1cccc(F)c1 | – | 6.13 | – | 0.0044 | – | 4.6 | – | –
11 | O=C(CN1CCN(c2nnc(Cc3ccncc3)c3ccccc23)CC1)Nc1cccc(Br)c1 | – | 1.35 | – | 0.0017 | – | 1.53 | – | –
12 | O=C(CN1CCN(c2nnc(Cc3ccncc3)c3ccccc23)CC1)Nc1ccc(Br)cc1 | – | 1.99 | – | 0.019 | – | 2.71 | – | –
13 | Cc1ccccc1NC(=O)CN1CCN(c2nnc(Cc3ccncc3)c3ccccc23)CC1 | – | 15 | – | 0.2 | – | 43.1 | – | –
14 | O=C(CN1CCN(c2nnc(Cc3ccccc3)c3ccccc23)CC1)Nc1ccc(F)c(F)c1 | – | 9.51 | – | 2.75 | – | 10.1 | – | –
15 | O=C(CN1CCN(c2nnc(Cc3ccccc3)c3ccccc23)CC1)Nc1ccc(F)c(Cl)c1 | – | 13.3 | – | 7.36 | – | – | Not Active | –
16 | O=C(CN1CCN(c2nnc(Cc3ccccc3)c3ccccc23)CC1)Nc1ccc(F)c(C(F)(F)F)c1 | – | 4.59 | – | 0.76 | – | 2.48 | – | –
17 | Cc1ccc(F)cc1NC(=O)CN1CCN(c2nnc(Cc3ccccc3)c3ccccc23)CC1 | – | 170 | – | 19.2 | – | – | Not Active | –
18 | O=C(CN1CCN(c2nnc(Cc3ccccc3)c3ccccc23)CC1)Nc1cc(C(F)(F)F)ccc1Cl | – | 66.8 | – | 19.5 | – | 89 | – | –
19 | Cc1cccc(Cl)c1NC(=O)CN1CCN(c2nnc(Cc3ccccc3)c3ccccc23)CC1 | – | 53.6 | – | 3.92 | – | 7.42 | – | –
20 | O=C(CN1CCN(c2nnc(Cc3ccccc3)c3ccccc23)CC1)Nc1c(F)cccc1F | – | 19.7 | – | 5.49 | – | 84.5 | – | –
21 | Cc1ccc(NC(=O)CN2CCN(c3nnc(Cc4ccccc4)c4ccccc34)CC2)c(C)c1 | – | – | – | 180 | – | – | Not Active | Not Active
22 | COc1ccc(NC(=O)CN2CCN(c3nnc(Cc4ccccc4)c4ccccc34)CC2)cc1OC | – | 145 | – | 32.2 | – | – | Not Active | –
23 | O=C(CN1CCN(c2nnc(Cc3ccccc3)c3ccccc23)CC1)Nc1cccc(F)c1 | – | 95 | – | 3.73 | – | 130 | – | –
24 | O=C(CN1CCN(c2nnc(Cc3ccccc3)c3ccccc23)CC1)Nc1cccc(Br)c1 | – | 13.4 | – | 3.88 | – | – | Not Active | –
25 | O=C(CN1CCN(c2nnc(Cc3ccccc3)c3ccccc23)CC1)Nc1ccc(Br)cc1 | – | 60.2 | – | 12.4 | – | 2 | – | –
26 | Cc1ccccc1NC(=O)CN1CCN(c2nnc(Cc3ccccc3)c3ccccc23)CC1 | – | 113 | – | 17.3 | – | – | Not Active | –
27 | Clc1ccc(Nc2nnc(Cc3ccncc3)c3ccccc23)cc1 [VATALANIB] | – | 22.1 | – | 57.7 | – | 21.2 | – | –
